Consider 14 compounds from ChEMBL document CHEMBL3259813, “Design, synthesis and in vitro and in vivo antitumour activity of 3-benzylideneindolin-2-one derivatives, a novel class of small-molecule inhibitors of the MDM2-p53 interaction” (Eur J Med Chem, 2014).

Series [1] relates to HCT-116. The series is described as follows: Antiproliferative activity against human HCT116 cells expressing wild type p53 after 48 hrs by MTT assay. The settings on record: HCT-116, 48 h. (In general: Tetrazolium assays rely on reduction of a dye to a coloured formazan, in cell work by metabolically active cells.)
The subject of series [2] is HCT-116. Briefly: Antiproliferative activity against p53-deficient human HCT116 cells after 48 hrs by MTT assay. The settings on record: HCT-116, 48 h.
Series [3] has as its system A549. Briefly: Antiproliferative activity against human A549 cells after 48 hrs by MTT assay. The conditions noted are these: A549, 48 h.
Series [4] relates to MCF7. Briefly: Antiproliferative activity against human MCF7 cells after 48 hrs by MTT assay. The settings on record: MCF7, 48 h.
Series [5] deals with HCT-116. Briefly: Induction of apoptosis in human HCT116 cells after 48 hrs by propidium iodide staining-based flow cytometry. Type of series: functional, cell-based. The gist of the method: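 HCT116 cells seeded at 2×10^5/well, grown 48 h, then exposed to compound for 48 h. Cells fixed overnight in 70% ice-cold ethanol, treated with RNase A (100 µg/ml, 30 min, room temperature), stained with propidium iodide (50 µg/mL final). Analysed by flow cytometry.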

Series [6] deals with HCT-116. Briefly: […] in human HCT116 cells assessed as accumulation at G1 phase at 50 uM after 48 hrs by propidium iodide staining-based flow cytometry (reference value: 62.5%). Type of series: functional. The gist of the method:
(§1)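 HCT116 (wild-type p53) seeded at 2×10^5 cells/well, cultured 48 h, then treated with compound for 48 h. Washed in cold PBS, fixed overnight in 70% ice-cold ethanol, RNase A (100 µg/ml) 30 min at room temperature, stained with propidium iodide (50 µg/mL final). Cell cycle distribution by flow cytometry.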
On the technique in general: A flow cytometer gives signals particle by particle.

For series [7], the system named is HCT-116. Briefly: […] in human HCT116 cells assessed as accumulation at S phase at 50 uM after 48 hrs by propidium iodide staining-based flow cytometry (reference value: 24.8%). Type of series: functional. The gist of the method:
as §1

Series [8] deals with Mus musculus. The series is described as follows: Toxicity in BALB/c mouse allografted with mouse CT26 cells assessed as body weight at 50 mg/kg, ip qd administered for 10 days (reference value: 19.45 gm). Format: organism-based. More on the design: dose 50 mg/kg, route intraperitoneal. The settings on record: in vivo, 240 h.
Series [9] has as its system CT26. Briefly: Antitumor activity against mouse CT26 cells allografted in ip dosed BALB/c mouse assessed as tumor growth inhibition administered qd for 10 days. Format: functional, organism-based. Put shortly:
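CT26 cell suspension implanted s.c. in right axilla of BALB/c mice; randomised 10/group. Dosing i.p. once daily for 10 days, starting 24 h after implantation; vehicle and blank control groups. Mice sacrificed 24 h after last dose, tumours excised and weighed; inhibition = (A–B)/A×100%, A and B mean tumour weights of control and treated groups.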

In series [10] the test system is HCT-116. Briefly: Induction of p21 expression in human HCT116 cells after 48 hrs by Western blotting analysis. Format: functional, cell-based. Put shortly: (§2)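 p53 wild-type HCT116 cells exposed to a range of concentrations for 48 h, lysed in Tris/NaCl/Triton X-100 buffer with protease inhibitors. Protein assayed by Bio-Rad method, separated by SDS-PAGE, transferred to PVDF, blocked in 5% non-fat milk. Primary antibody 2 h at room temperature, peroxidase secondary, ECL detection; beta-actin as loading control.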
In general terms: In western blotting, separated proteins are transferred to a membrane and probed.

In series [11] the test system is HCT-116. Briefly: Induction of p53 expression in human HCT116 cells after 48 hrs by Western blotting analysis. Type of series: functional, cell-based. Put shortly:
as §2

Series [12] has as its system HCT-116. The series is described as follows: Induction of MDM2 expression in human HCT116 cells after 48 hrs by Western blotting analysis. Type of series: functional, cell-based. The gist of the method:
as §2

Series [13] concerns Mus musculus. Briefly: Toxicity in BALB/c mouse assessed as death at 500 mg/kg, ip up to 8 days. The conditions noted are these: in vivo, 192 h. Type of series: organism-based. The arrangement: dose 500 mg/kg, route intraperitoneal. The gist of the method:
(§3)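 BALB/c mice randomised into two groups of 10; single intraperitoneal dose of 500 or 1000 mg/kg in 10% DMSO. Animals monitored for death and visible signs of toxicity over 8 days.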

Series [14] deals with Mus musculus. Briefly: Toxicity in BALB/c mouse assessed as visible side effect at 500 mg/kg, ip up to 8 days. Format: organism-based. More on the design: dose 500 mg/kg, route intraperitoneal. The settings on record: in vivo, 192 h. The gist of the method:
as §3

Series [15] concerns Mus musculus. The series is described as follows: Toxicity in BALB/c mouse assessed as death at 1000 mg/kg, ip after 24 hrs. Format: organism-based. More on the design: dose 1000 mg/kg, route intraperitoneal. The settings on record: in vivo. Put shortly: as §3
For series [16], the system named is Mus musculus. Briefly: Toxicity in BALB/c mouse allografted with mouse CT26 cells assessed as body weight at 100 mg/kg, ip qd administered for 10 days (reference value: 19.45 gm). Format: organism-based. More on the design: dose 100 mg/kg, route intraperitoneal. The conditions noted are these: in vivo, 240 h.

Bounds are passed on as bounds.

What is called GI50 is the concentration that inhibits growth by half. A lower GI50 goes with greater sensitivity of the cells. `COc1ccc(/C=C2/C(=O)Nc3ccc(Cl)cc32)c(OC)c1`: the GI50 in [1] is 49.2 µM; in series [2] it was 126 µM; in [3] it was > 100 µM; in series [4], > 100 µM.
Take `COc1ccc(C2=N[C@@H](c3ccc(Cl)cc3)[C@@H](c3ccc(Cl)cc3)N2C(=O)N2CCNC(=O)C2)c(OC(C)C)c1` [NUTLIN-3]: the GI50 amounted to 32.1 µM in series [1], 55.7 µM in series [2], 47.6 µM in [3] and 48.7 µM in series [4]. Moreover, the Activity entry in series [5] is “Dose-dependent effect”; in series [6], 53%; in series [7], 8.7%.
As for `COc1ccc(/C=C2/C(=O)Nc3ccc(Cl)cc32)c(-c2ccc(C#N)cc2)c1`, the GI50 is 27.1 µM in series [1], 124 µM in series [2], > 100 µM in [3] and > 100 µM in [4].
Take `CCCOc1ccc(/C=C2/C(=O)Nc3ccc(Cl)cc32)c(OCCC)c1`: the GI50 is 21 µM in series [1], 26.1 µM in series [2], 30.2 µM in series [3] and 58.4 µM in [4].
For `COc1cccc(/C=C2/C(=O)Nc3cc(Cl)ccc32)c1-c1ccc(C#N)cc1`, in that order: 48.3 µM, 110 µM, 81.6 µM and > 100 µM.
For `CC(C)Oc1ccc(/C=C2/C(=O)Nc3cc(Cl)ccc32)c(OC(C)C)c1`, in that order: 23.4 µM, 42 µM, 30.4 µM and 42.9 µM.
For `CCCOc1ccc(/C=C2/C(=O)Nc3ccccc32)c(OCCC)c1`, in that order: 14.4 µM, 21.3 µM, 42.4 µM and 54 µM.
`COc1ccc(/C=C2/C(=O)Nc3ccccc32)c(OC)c1`: the Activity is 18.95 g in [8]; “Dose-dependent effect” in series [10]; “Dose-dependent effect” in series [11]; “Dose-dependent effect” in [12]; “Dose-dependent effect” in [5]; “Non-toxic” in series [13]. Besides, the Activity result in series [14] is “Non-toxic”; in series [15], “Toxic”; in series [16] it was 18.91 g. Moreover, the TGI result in series [9] was “Dose-dependent effect”. The GI50 in series [1] came out at 13.4 µM; in [2], 28.1 µM; in series [3], 52.5 µM; in series [4], 54.1 µM.
Consider `COc1ccc(/C=C2/C(=O)Nc3cc(F)ccc32)c(OC)c1`, for which the GI50 is 26.9 µM in series [1], 65.5 µM in [2], > 100 µM in series [3] and 88.4 µM in series [4].
For `COc1ccc(/C=C2/C(=O)Nc3ccc(Cl)cc32)c(-c2ccc(Cl)cc2)c1`, in that order: 32.2 µM, 135 µM, 86.7 µM and > 100 µM.
For `COc1ccc(/C=C2/C(=O)Nc3ccc(F)cc32)c(-c2ccc(Cl)cc2)c1`, in that order: 15.3 µM, 27.3 µM, 58.8 µM and > 100 µM.
For `COc1ccc(/C=C2/C(=O)Nc3cc(F)ccc32)c(-c2ccc(C#N)cc2)c1`, in that order: 17.1 µM, 109 µM, > 100 µM and > 100 µM.
With `CC(C)Oc1ccc(/C=C2/C(=O)Nc3ccc(Cl)cc32)c(OC(C)C)c1`, the GI50 in series [1] is 29.7 µM; in series [2], 37.7 µM; in series [3], 42.6 µM; in series [4], 55.7 µM.
Turning to `COc1ccc(/C=C2/C(=O)Nc3ccc(Cl)cc32)c(Br)c1`, the GI50 was 53.4 µM in series [1], 115 µM in series [2], > 100 µM in [3] and > 100 µM in series [4].
